Screening data from PubChem BioAssay.
GPR7 antag: blocks human GPR7 receptor signaling | P48145 | GPR7-expressing cells, fluorescence antagonist assay | inhibition, % at 4.4 µM | hit rate 1.1% among 290,000 | AID 1861; in the data active = inhibition above about 16%, passing the limit was not always enough;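 also: cells stimulated with the agonist NPW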
Target sequence (P48145 whole entry, looked up): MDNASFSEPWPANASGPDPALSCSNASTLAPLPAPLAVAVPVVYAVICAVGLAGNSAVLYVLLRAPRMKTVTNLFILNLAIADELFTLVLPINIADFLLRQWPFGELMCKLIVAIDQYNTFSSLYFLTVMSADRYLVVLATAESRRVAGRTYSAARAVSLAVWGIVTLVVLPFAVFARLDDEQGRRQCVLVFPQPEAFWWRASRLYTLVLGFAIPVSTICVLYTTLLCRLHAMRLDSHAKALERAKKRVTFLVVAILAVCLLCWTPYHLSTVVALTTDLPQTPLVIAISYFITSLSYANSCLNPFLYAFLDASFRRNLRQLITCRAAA
697 NFkB inh: inhibitors of the PMA/ionomycin-induced NF-kB reporter in 697 B cells | 697 B-cell NF-kB luciferase reporter, 16 h | inhibition, % at 4 µM | hit rate 0.33% among 330,000; in the data active = inhibition above about 35%
Jurkat NFkB inh: inhibitors of the PMA/ionomycin-induced NF-kB reporter in Jurkat cells; inhibition, % at 4 µM; PMA/ionomycin-induced NF-kB luciferase reporter, luminescence; hit rate 0.53% among 330,000; in the data active = inhibition above about 50%
T cruzi inh: T. cruzi replication inhibition; T. cruzi beta-gal in NIH3T3, luminescence, 90 h; inhibition, % (test concentration not listed); hit rate 1.4% among 300,000; AID 1885;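 active = mean inhibition across valid replicates above about 55%, limit read from the data; inconclusive = mean below that limit but half or more replicates reach it; inactive = mean below it, under half of replicates reach it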;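 also: signal also drops with host cell toxicity which is not excluded here; higher percent means less beta-gal luminescence so fewer parasites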
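Test system: β-gal T. cruzi (Tulahuen C4) inside NIH/3T3 cells / Quantity: 5,000 cells/well / Measured by: luminescence from GalScreen with 0.05% NP40, read after 60 min / Medium: DMEM plus 2% FBS / Measure: parasite load inhibition, % / Reagent: Tulahuen C4 trypomastigotes, 5000/well / Schedule: co-culture of at least 90 h after 3 h attachment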
HSF1 activator: increases HSF-1 driven luciferase reporter signal; NIH3T3-HGL HSF-1 luciferase reporter, MG132, 8 h; 100% = twice DMSO control signal; activation, % at 9 µM; hit rate 1.7% among 300,000; AID 504408;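 active = mean replicate activation of at least 50% with a set share of replicates each reaching 50%; inconclusive = only one of those two conditions met; inactive = mean below 50% and too few replicates reaching it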
HSF1 inhib: HSF1 inhibition; NIH3T3-HGL HSE-luciferase, MG132-induced, luminescence 8 h; active compounds read low; activity change, negative = inhibition, % at 7.5 µM (by protocol); hit rate 0.77% among 300,000; AID 2098;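 active = more than half of replicate wells show activity change below -50%, luminescence cut by over half; inconclusive = some wells, but at most half, below -50%; inactive = no replicate well below -50%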;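 also: luciferase reports HSF-1 transcriptional activity via heat shock element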
A number is an active result; – = inactive; ? = inconclusive; · = not tested or not shown. A selection: hits, their analogues and other compounds. The true share with any hit is near 4.8%.

SMILES	GPR7 antag	697 NFkB inh	Jurkat NFkB inh	T cruzi inh	HSF1 activator	HSF1 inhib
Cc1ccc(S(=O)(=O)N(C)C)cc1NC(=S)NC(C)CCCC(C)C (stereo not given)	–	–	–	–	57	–
Cc1cc(C)cc(C(=O)NC(=S)Nc2ccc3c(c2)OCCO3)c1	–	–	–	–	122	–
Cc1cc(C(=O)Nc2ccc(Cl)cc2)c(C)n1Cc1cccs1	–	–	–	–	–	–
CCc1ccc(/C(C)=N/NC(=O)c2ccc(-n3cnnn3)cc2)cc1	·	–	–	·	·	·
COc1cc(/C=N/NC(=O)c2ccc(Cn3cc([N+](=O)[O-])cn3)o2)cc(Br)c1O	–	–	–	–	–	–
O=C(c1ccccc1)N1CCN(c2ccc(Cl)cc2)CC1	20	–	–	–	–	–
CCN(C[C@H]1N[C@@](Cc2ccccc2)(C(=O)OC)[C@H]2C(=O)N(Cc3ccccc3)C(=O)[C@@H]12)C(=O)Nc1ccc(Cl)cc1	·	–	–	·	·	·
O=C(NCCN1CCOCC1)c1cc(-c2ccc(Br)cc2)on1	–	–	–	–	–	–
CCC(C(=O)NCc1ccco1)n1nc(C)n2c(cc3occc32)c1=O (stereo not given)	–	–	–	–	–	–
CCc1ccccc1NC(=O)c1ccc([N+](=O)[O-])s1	–	–	–	60	–	–
O=C(Nc1ccc([N+](=O)[O-])cn1)c1cc(-c2cccc(Br)c2)nc2ccccc12	–	–	–	–	–	–
Cc1cc(NCc2ccccn2)n2ncc(-c3ccccc3)c2n1	–	–	–	–	76.3	–
C=CCSC1=NN2CCS(=O)(=O)N=C2S1	–	–	–	–	–	–
CC(C)CCNC(=O)C1CCC(CNS(=O)(=O)c2cccc3nsnc23)CC1 (stereo not given)	–	–	–	56	–	–
CC1CC(C)(C)N(C(=O)NC2CCCCC2)c2ccccc21 (stereo not given)	–	–	–	–	57	–
CCCCNC(=O)c1onc(CSc2cccc(Cl)c2)c1C(=O)O	–	–	–	–	–	-68
Cc1sc(N2C(=O)C3C4C=CC(C4)C3C2=O)c(C#N)c1C (stereo not given)	–	–	–	–	–	–
COc1ccc(-c2cnc(N)nc2-c2ccc(OCc3ccccc3)cc2O)cc1	–	–	–	58	–	–
COC(=O)c1cnc(Oc2c(Cl)cc(N)cc2Cl)cc1C(F)(F)F	–	–	–	–	–	–
COc1ccc(S(=O)(=O)NCC2CCCN(Cc3ccccc3Cl)C2)cc1 (stereo not given)	–	–	–	–	–	–
CCN1CCN(c2nc(-c3ccncc3)nc3ccccc23)CC1	–	–	–	69.0	–	–
COc1cc(CNc2ccc3[nH]c(=O)[nH]c3c2)ccc1OCc1ccc(Cl)cc1	–	–	–	–	83	–
CN(C)S(=O)(=O)c1ccc(C(=O)OCC(=O)c2ccc(OC(F)F)cc2OC(F)F)cc1	18	–	–	–	–	–
COc1ccc2c(c1)c(/C=N/Nc1nc3ccccc3[nH]1)c(C)n2C	–	–	–	–	206.2	–
COCCCNC(=S)NNC(=O)c1csc(C)n1	–	–	–	–	–	–
SMILES	GPR7 antag	697 NFkB inh	Jurkat NFkB inh	T cruzi inh	HSF1 activator	HSF1 inhib
O=C(CC(Nc1ccc(Cl)cc1Cl)C(=O)O)c1ccccc1 (stereo not given)	–	–	–	–	–	-89
CN1CCN(C(c2ccc(Cl)cc2)c2cc(Cl)c3cccnc3c2O)CC1 (stereo not given)	–	–	–	–	79	–
Cc1cc(C)nc(N/N=C/c2sccc2C)n1	–	–	–	–	–	–
O=C(NCC(c1cccs1)N1CCOCC1)c1cccc([N+](=O)[O-])c1 (stereo not given)	–	–	–	–	–	–
COc1ccc(-c2cn3cc(C(F)(F)F)cc(Cl)c3n2)cc1	–	–	–	–	–	–
O=C1c2cccc3c([N+](=O)[O-])ccc(c23)C(=O)N1Cc1cccnc1	24	·	·	85	–	–
O=C(Nc1ccc2oc(-c3ccncc3)nc2c1)c1ccc([N+](=O)[O-])o1	–	–	–	–	83.6	–
CCNCc1cc(Cl)c(OCc2ccccc2)c(OCC)c1	–	–	–	–	–	–
CCOC(=O)c1c(NC(=O)c2ccc(C)cc2)sc2c1CC(C)(C)NC2(C)C	–	–	–	–	–	–
CN(CC(O)CON=C1c2ccccc2-c2ccccc21)S(=O)(=O)c1ccc(Br)cc1 (stereo not given)	–	–	–	–	–	–
O=C(CCC1CCCN(Cc2ccncc2)C1)NCc1ccc(F)c(F)c1 (stereo not given)	–	–	–	56	–	–
NC(N)=NS(=O)(=O)c1ccc(NC(=S)NC(=O)c2ccncc2)cc1	–	–	–	–	–	–
